Laboratory results: ChEMBL document CHEMBL2413060, “Synthesis, biological evaluation and molecular docking studies of some pyrimidine derivatives” (2013)
In brackets after ≈: the same amount, converted by molar mass.

Experiments:
Assay type in all cases: functional
IGROV-1 = experiment: Cytotoxicity against human IGROV1 cells assessed as growth inhibition at 10 uM; conditions: read-out: GI
NCI/ADR-RES = experiment: Cytotoxicity against human NCI/ADR-RES cells assessed as growth inhibition at 10 uM; conditions: read-out: GI
Method in brief: (§1)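 Single-dose screen on human tumour cell lines. Growth of treated cells is expressed as percent of untreated growth, plotted as a mean graph, and reported as percent growth inhibition.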

Malme-3M = experiment: Cytotoxicity against human MALME-3M cells assessed as growth inhibition at 10 uM; conditions: read-out: GI
Candida albicans [1] = experiment: Antifungal activity against Candida albicans ATCC 2091 assessed as diameter of inhibition zone at 1 mg/ml after 48 hrs by cup diffusion method (reference value: 22 mm); conditions: ATCC 2091, 48 h, read-out: DIZ
Shigella flexneri [2] = experiment: Antibacterial activity against Shigella flexneri ATCC 15391 after 24 hrs by two-fold serial dilution method relative to ofloxacin
CCRF-CEM = experiment: Cytotoxicity against human CCRF-CEM cells assessed as growth inhibition at 10 uM; conditions: read-out: GI
Shigella flexneri [3] = experiment: Antibacterial activity against Shigella flexneri ATCC 15391 after 24 hrs by two-fold serial dilution method; conditions: ATCC 15391, 24 h
Method in brief: (§2)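 Two-fold serial broth dilution in sterile nutrient broth at 500, 250, 125, 62.5, 31.25, 15.63, 7.82 and 3.91 µg/ml, with dimethylformamide ≤2.5%. Organisms were pre-grown 24 h in broth, and 0.1 ml inoculum was added per 5 ml tube. Tubes were incubated at 37°C, 24 h for bacteria and 48 h for fungi. MIC was taken as the lowest concentration giving no turbidity.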

NCI-H460 = experiment: Cytotoxicity against human NCI-H460 cells assessed as growth inhibition at 10 uM; conditions: read-out: GI; method in brief: as §1
SNB-75 = experiment: Cytotoxicity against human SNB75 cells assessed as growth inhibition at 10 uM; conditions: read-out: GI; method in brief: as §1
SR = experiment: Cytotoxicity against human SR cells assessed as growth inhibition at 10 uM; conditions: read-out: GI; method in brief: as §1
PC-3 = experiment: Cytotoxicity against human PC3 cells assessed as growth inhibition at 10 uM; conditions: read-out: GI; method in brief: as §1
UACC-62 = experiment: Cytotoxicity against human UACC62 cells assessed as growth inhibition at 10 uM; conditions: read-out: GI
Method in brief: (§3)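 Single-dose screen in a sixty-cell human tumour line panel; percent growth of treated cells relative to untreated was read and reported as percentage growth inhibition, shown as a mean graph. Compounds meeting the threshold inhibition criteria went on to five-dose testing.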

SK-MEL-2 = experiment: Cytotoxicity against human SK-MEL-2 cells assessed as growth inhibition at 10 uM; conditions: read-out: GI; method in brief: as §1
HOP-62 = experiment: Cytotoxicity against human HOP62 cells assessed as growth inhibition at 10 uM; conditions: read-out: GI
HOP-92 = experiment: Cytotoxicity against human HOP92 cells assessed as growth inhibition at 10 uM; conditions: read-out: GI
[4] = Cytotoxicity against human EKVX cells assessed as growth inhibition at 10 uM; conditions: read-out: GI
RPMI-8226 = experiment: Cytotoxicity against human RPMI8226 cells assessed as growth inhibition at 10 uM; conditions: read-out: GI; method in brief: as §1
Pseudomonas aeruginosa [5] = experiment: Antibacterial activity against Pseudomonas aeruginosa ATCC 9027 after 24 hrs by two-fold serial dilution method relative to ofloxacin
MCF7 = experiment: Cytotoxicity against human MCF7 cells assessed as growth inhibition at 10 uM; conditions: read-out: GI; method in brief: as §1
A498 = experiment: Cytotoxicity against human A498 cells assessed as growth inhibition at 10 uM; conditions: read-out: GI
Pseudomonas aeruginosa [6] = experiment: Antibacterial activity against Pseudomonas aeruginosa ATCC 9027 assessed as diameter of inhibition zone at 1 mg/ml after 24 hrs by cup diffusion method (reference value: 16 mm); conditions: ATCC 9027, 24 h, read-out: DIZ
CAKI-1 = experiment: Cytotoxicity against human Caki1 cells assessed as growth inhibition at 10 uM; conditions: read-out: GI
Staphylococcus aureus [7] = experiment: Antibacterial activity against Staphylococcus aureus ATCC 6538P assessed as diameter of inhibition zone at 1 mg/ml after 24 hrs by cup diffusion method (reference value: 15 mm); conditions: read-out: DIZ
T47D = experiment: Cytotoxicity against human T47D cells assessed as growth inhibition at 10 uM; conditions: read-out: GI; method in brief: as §1
Shigella flexneri [8] = experiment: Antibacterial activity against Shigella flexneri ATCC 15391 assessed as diameter of inhibition zone at 1 mg/ml after 24 hrs by cup diffusion method (reference value: 17 mm); conditions: ATCC 15391, 24 h, read-out: DIZ
SF-295 = experiment: Cytotoxicity against human SF295 cells assessed as growth inhibition at 10 uM; conditions: read-out: GI; method in brief: as §1
HCC 2998 = experiment: Cytotoxicity against human HCC2998 cells assessed as growth inhibition at 10 uM; conditions: read-out: GI
NCI-H522 = experiment: Cytotoxicity against human NCI-H522 cells assessed as growth inhibition at 10 uM; conditions: read-out: GI; method in brief: as §1
M14 = experiment: Cytotoxicity against human M14 cells assessed as growth inhibition at 10 uM; conditions: read-out: GI
TK-10 = experiment: Cytotoxicity against human TK10 cells assessed as growth inhibition at 10 uM; conditions: read-out: GI; method in brief: as §3
SK-OV-3 = experiment: Cytotoxicity against human SKOV3 cells assessed as growth inhibition at 10 uM; conditions: read-out: GI; method in brief: as §1
Staphylococcus aureus [9] = experiment: Antibacterial activity against Staphylococcus aureus ATCC 6538P after 24 hrs by two-fold serial dilution method relative to ampicillin
Staphylococcus aureus [10] = experiment: Antibacterial activity against Staphylococcus aureus ATCC 6538P after 24 hrs by two-fold serial dilution method; method in brief: as §2
ACHN = experiment: Cytotoxicity against human ACHN cells assessed as growth inhibition at 10 uM; conditions: read-out: GI
HCT-116 = experiment: Cytotoxicity against human HCT116 cells assessed as growth inhibition at 10 uM; conditions: read-out: GI
SK-MEL-28 = experiment: Cytotoxicity against human SK-MEL-28 cells assessed as growth inhibition at 10 uM; conditions: read-out: GI; method in brief: as §1
786-0 = experiment: Cytotoxicity against human 786-0 cells assessed as growth inhibition at 10 uM; conditions: read-out: GI
UACC-257 = experiment: Cytotoxicity against human UACC257 cells assessed as growth inhibition at 10 uM; conditions: read-out: GI; method in brief: as §3
BT-549 = experiment: Cytotoxicity against human BT549 cells assessed as growth inhibition at 10 uM; conditions: read-out: GI
SN12C = experiment: Cytotoxicity against human SN12C cells assessed as growth inhibition at 10 uM; conditions: read-out: GI; method in brief: as §1
OVCAR-8 = experiment: Cytotoxicity against human OVCAR8 cells assessed as growth inhibition at 10 uM; conditions: read-out: GI; method in brief: as §1
Hs-578T = experiment: Cytotoxicity against human Hs578T cells assessed as growth inhibition at 10 uM; conditions: read-out: GI
NCI-H322M = experiment: Cytotoxicity against human NCI-H322M cells assessed as growth inhibition at 10 uM; conditions: read-out: GI; method in brief: as §1
UO-31 = experiment: Cytotoxicity against human UO31 cells assessed as growth inhibition at 10 uM; conditions: read-out: GI; method in brief: as §3
OVCAR-3 = experiment: Cytotoxicity against human OVCAR3 cells assessed as growth inhibition at 10 uM; conditions: read-out: GI; method in brief: as §1
SF-539 = experiment: Cytotoxicity against human SF539 cells assessed as growth inhibition at 10 uM; conditions: read-out: GI; method in brief: as §1
Candida albicans [11] = experiment: Antifungal activity against Candida albicans ATCC 2091 after 48 hrs by two-fold serial dilution method; conditions: ATCC 2091, 48 h; method in brief: as §2
Candida albicans [12] = experiment: Antifungal activity against Candida albicans ATCC 2091 after 48 hrs by two-fold serial dilution method relative to clotrimazole
MDA-MB-435 = experiment: Cytotoxicity against human MDA-MB-435 cells assessed as growth inhibition at 10 uM; conditions: read-out: GI; method in brief: as §1
RXF 393 = experiment: Cytotoxicity against human RXF393 cells assessed as growth inhibition at 10 uM; conditions: read-out: GI; method in brief: as §1
K562 = experiment: Cytotoxicity against human K562 cells assessed as growth inhibition at 10 uM; conditions: read-out: GI

Structure (SMILES)	inhibition of growth at 10 µM (IGROV-1) [%]	inhibition of growth at 10 µM (NCI/ADR-RES) [%]	inhibition of growth at 10 µM (Malme-3M) [%]	zone of inhibition at 1000 µg/mL (Candida albicans [1]) [mm]	inhibition of growth at 10 µM (NCI-H460) [%]	inhibition of growth at 10 µM (SNB-75) [%]	inhibition of growth at 10 µM (PC-3) [%]	inhibition of growth at 10 µM (UACC-62) [%]	inhibition of growth at 10 µM (SK-MEL-2) [%]	inhibition of growth at 10 µM (HOP-62) [%]	inhibition of growth at 10 µM (HOP-92) [%]	inhibition of growth at 10 µM (RPMI-8226) [%]	inhibition of growth at 10 µM (MCF7) [%]	inhibition of growth at 10 µM (A498) [%]	zone of inhibition at 1000 µg/mL (Pseudomonas aeruginosa [6]) [mm]	inhibition of growth at 10 µM (CAKI-1) [%]	zone of inhibition at 1000 µg/mL (Staphylococcus aureus [7]) [mm]	inhibition of growth at 10 µM (T47D) [%]	zone of inhibition at 1000 µg/mL (Shigella flexneri [8]) [mm]	inhibition of growth at 10 µM (SF-295) [%]	further results
N#Cc1c(N2CCOCC2)nc(=S)[nH]c1-c1ccco1	79.3	59.8	97.8	22	49.9	84.1	57.4	56.7	63	64.2	112	57	73.3	101	16	41.8	15	81.1	22	52.6	Activity (Shigella flexneri [2]): 60%; inhibition of growth at 10 µM (CCRF-CEM): 50.4%; MIC (Shigella flexneri [3]): 125 µg/mL (≈ 434 µM); inhibition of growth at 10 µM (SR): 82.2%; inhibition of growth at 10 µM [4]: 51.2%; Activity (Pseudomonas aeruginosa [5]): 60%; inhibition of growth at 10 µM (HCC 2998): 121%; inhibition of growth at 10 µM (NCI-H522): 50.4%; inhibition of growth at 10 µM (M14): 60.2%; inhibition of growth at 10 µM (TK-10): 52.9%; inhibition of growth at 10 µM (SK-OV-3): 45%
CSc1nc(-c2ccco2)c(C#N)c(=O)n1C		48.8		22											17		19		17		Activity (Staphylococcus aureus [9]): 50%; MIC (Staphylococcus aureus [10]): 125 µg/mL (≈ 506 µM); inhibition of growth at 10 µM (HCC 2998): 98.4%
N#Cc1c(-c2ccccc2)nc(SCC(O)CN2CCOCC2)nc1N1CCOCC1 (stereo not given)	130		76.9	24	66	105	43.5	57.1	92.7	52	69.3		95	103	16	62.6	15	74	18	56.4	inhibition of growth at 10 µM (ACHN): 45.6%; inhibition of growth at 10 µM (HCT-116): 42.5%; inhibition of growth at 10 µM (SK-MEL-28): 40.1%; inhibition of growth at 10 µM (786-0): 61.9%; inhibition of growth at 10 µM (UACC-257): 82.9%; inhibition of growth at 10 µM (BT-549): 70.5%; inhibition of growth at 10 µM (SN12C): 42.2%; inhibition of growth at 10 µM (OVCAR-8): 66.6%; inhibition of growth at 10 µM (Hs-578T): 93.8%; inhibition of growth at 10 µM (NCI-H322M): 47.7%; inhibition of growth at 10 µM (UO-31): 58.3%; inhibition of growth at 10 µM (OVCAR-3): 64.6%; inhibition of growth at 10 µM (SF-539): 43.4%; inhibition of growth at 10 µM (M14): 40.1%; MIC (Candida albicans [11]): 125 µg/mL (≈ 283 µM); inhibition of growth at 10 µM (TK-10): 59.2%; Activity (Candida albicans [12]): 60%; inhibition of growth at 10 µM (SK-OV-3): 58.9%; inhibition of growth at 10 µM (MDA-MB-435): 47%
Cn1c(N2CCOCC2)nc(-c2ccc([N+](=O)[O-])cc2)c(C#N)c1=O	40.1			22							44.3	39.7			16		15		17		inhibition of growth at 10 µM (RXF 393): 47.7%; inhibition of growth at 10 µM (K562): 41.8%
